Measurements: ChEMBL document CHEMBL3826950, “Design and development of new class of Mycobacterium tuberculosisl-alanine dehydrogenase inhibitors” (Bioorg Med Chem, 2016)
Values after ≈ are worked out from the molar mass of the structure shown. Active and inactive are the calls of the source. The calls are words filed in the database; no cut-off is given here.

What was measured:
[1] = Inhibition of Mycobacterium tuberculosis L-AlaDH assessed as NADH production by spectrophotometric method
Method in brief: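 Oxidative deamination of L-alanine to pyruvate was followed by NADH absorbance at 340 nm at 37 °C. Background was read from reaction mix without enzyme. Compounds were tested across a 25 to 0.5 range to derive IC50.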

[2] = system: Mycobacterium tuberculosis; experiment: Antibacterial activity against actively replicative Mycobacterium tuberculosis H37Rv measured after 7 days by MABA assay; assay type: functional; settings: 168 h
Method in brief: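 Serial two-fold dilutions in 7H9-S were tested against replicating M. tuberculosis H37Rv (ATCC 27294) at 37 °C for 7 days. Alamar blue was then added and plates were incubated overnight. MIC was the lowest concentration that prevented the blue-to-pink colour change.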

[3] = system: Mycobacterium tuberculosis; experiment: Antibacterial activity against nutrient-starved dormant Mycobacterium tuberculosis H37Rv assessed in log reduction in bacterial count at 10 ug/ml measured after 7 days by MPN assay relative to control; assay type: functional
Method in brief: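 H37Rv was grown in 7H9/OADC, washed, and starved in PBS in sealed bottles at 37 °C for 6 weeks. The starved culture was treated for 7 days at 37 °C, then diluted 10-fold to 10^-6 in 7H9/OADC and plated in triplicate. After 28 days at 37 °C, wells with growth were scored and MPN was calculated (n = 3).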

[4] = Cytotoxicity against mouse RAW264.7 cells assessed as reduction in cell viability at 25 uM measured after 48 hrs by MTT assay; assay type: cell-based; settings: read-out: INH
Method in brief: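 RAW 264.7 cells were grown in RPMI with 10% FBS and penicillin/streptomycin, seeded at about 5000 cells/well on poly-L-lysine, and held 24 h at 37 °C in 5% CO2. Compound exposure lasted 48 h. MTT (0.5 mg/ml) was added for 3 h and formazan was read at 595 nm.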

Structure (SMILES) | IC50 [1] | MIC [2] | Log reduction in bacterial count [3] | cytotoxicity at 48 h, 25 µM [4] | Activity [3]
COc1ccc(C(=O)Nc2ccccc2)cc1Nc1nc(Nc2ccccn2)nc2ncccc12 | 22.1 µM |  |  |  | 
COc1c(N2C[C@@H]3CCCN[C@@H]3C2)c(F)cc2c(=O)c(C(=O)O)cn(C3CC3)c12 [MOXIFLOXACIN] |  | 1.24 µM (≈ 0.498 µg/mL) | 2.8 |  | 
O=C(NN1C(C(=O)Nc2ccc(Br)cc2)CC1C(=O)Nc1ccc(Br)cc1)c1ccncc1 (centres undefined) | > 25 µM | 2.72 µM (≈ 1.56 µg/mL) |  | 19.7% | inactive
COc1ccc(Nc2nc(Nc3ccc4c(=O)[nH][nH]c(=O)c4c3)c3cccnc3n2)cc1 | 23.3 µM |  |  |  | 
O=C(NN1C(C(=O)Nc2ccc(Cl)cc2)CC1C(=O)Nc1ccc(Cl)cc1)c1ccncc1 (centres undefined) | 5.56 µM | 51.6 µM (≈ 25 µg/mL) |  | 32.9% | 
Cc1ccc2[nH]c(/C(C#N)=C/c3ccc(-c4cc(C(=O)O)cc(C(=O)O)c4)o3)nc2c1 | 15.6 µM |  |  |  | 
Cc1cccc(C)c1NC(=O)C1CC(C(=O)Nc2c(C)cccc2C)N1NC(=O)c1ccncc1 (centres undefined) | 9.69 µM | 3.31 µM (≈ 1.56 µg/mL) |  | 26.6% | 
CC[C@@H](CO)NCCN[C@@H](CC)CO [ETHAMBUTOL] |  | 7.64 µM (≈ 1.56 µg/mL) |  |  | 
CO[C@H]1/C=C/O[C@@]2(C)Oc3c(C)c(O)c4c(O)c(c(/C=N/N5CCN(C)CC5)c(O)c4c3C2=O)NC(=O)/C(C)=C\C=C\[C@H](C)[C@H](O)[C@@H](C)[C@@H](O)[C@@H](C)[C@H](OC(C)=O)[C@@H]1C [RIFAMPIN] |  | 0.15 µM (≈ 0.123 µg/mL) | 2.2 |  | 
Cc1ccc(NC(=O)C2CC(C(=O)Nc3ccc(C)cc3C)N2NC(=O)c2ccncc2)c(C)c1 (centres undefined) | 4.38 µM | 13.3 µM (≈ 6.26 µg/mL) |  | 19.3% | 
O=C(NN1C(C(=O)Nc2ccccn2)CC1C(=O)Nc1ccccn1)c1ccncc1 (centres undefined) | 9.47 µM | 3.74 µM (≈ 1.56 µg/mL) |  | 7.68% | 
O=C(NN1C(C(=O)Nc2nc3ccccc3s2)CC1C(=O)Nc1nc2ccccc2s1)c1ccccc1 (centres undefined) | > 25 µM | 5.93 µM (≈ 3.13 µg/mL) |  | 12.3% | inactive
O=C(NN1C(C(=O)Nc2ccc(Cl)c(Cl)c2)CC1C(=O)Nc1ccc(Cl)c(Cl)c1)c1ccncc1 (centres undefined) | 13.7 µM | 1.41 µM (≈ 0.78 µg/mL) |  | 49.5% | 
O=C(NN1C(C(=O)NCc2ccccc2)CC1C(=O)NCc1ccccc1)c1ccncc1 (centres undefined) | 10.2 µM | 28.2 µM (≈ 12.5 µg/mL) |  | 49.3% | 
Cc1cccc(NC(=O)C2CC(C(=O)Nc3cccc(C)n3)N2NC(=O)c2ccncc2)n1 (centres undefined) | 14.6 µM | 3.51 µM (≈ 1.56 µg/mL) |  | 3.89% | 
Cc1cccc(/C=N/NC2=Nc3[nH]c4ccc(C)cc4c3NN2)c1 | 18.2 µM |  |  |  | 
NNC(=O)c1ccncc1 [ISONIAZID] |  | 0.72 µM (≈ 0.0987 µg/mL) | 1.5 |  | 
COc1ccc(NC(=O)C2CC(C(=O)Nc3ccc(OC)cc3OC)N2NC(=O)c2ccncc2)c(OC)c1 (centres undefined) | 11.7 µM | 46.7 µM (≈ 25 µg/mL) |  | 48.9% | 
O=C(NN1C(C(=O)Nc2ccccc2)CC1C(=O)Nc1ccccc1)c1ccncc1 (centres undefined) | 9.22 µM | 15.1 µM (≈ 6.26 µg/mL) | 1.6 | 19.8% | 
O=C(NN1C(C(=O)Nc2nc3ccccc3s2)CC1C(=O)Nc1nc2ccccc2s1)c1ccncc1 (centres undefined) | 3.83 µM | 11.8 µM (≈ 6.25 µg/mL) | 2 | 34.7% | 
O=C(NN1C(C(=O)NCCc2ccccc2)CC1C(=O)NCCc1ccccc1)c1ccncc1 (centres undefined) | 4.75 µM | 26.5 µM (≈ 12.5 µg/mL) |  | 42.3% | 
